Molecules are shown by their SMILES. pEC50, pIC50: −log10 of the molar value. Activity calls are given as the source filed them. The calls are words filed in the database; no cut-off is given here.

The values below come from ChEMBL document CHEMBL4017514, “Discovery of Novel Macrocyclic Hedgehog Pathway Inhibitors Acting by Suppressing the Gli-Mediated Transcription” (J Med Chem, 2017).

For series [1], the species on record is Mus musculus. Put plainly: Inhibition of hedgehog signaling pathway in mouse Ptch+/- p53-/- medulloblastoma cells assessed as reduction in GLI1 mRNA expression at 5 uM by RT-qPCR analysis. The method, boiled down: (§1)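 ptch+/−;p53−/− medulloblastoma cells kept in Neurobasal A/B-27 medium with EGF and bFGF, then treated. Gli1 and ptch1 mRNA measured by RT-qPCR. Data given as mean ± SD.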
(In general: In qPCR the cycle at which signal appears reflects the starting amount.)

The species named for series [2] is Mus musculus. Put plainly: Inhibition of hedgehog signaling pathway in mouse Light2 cells in Shh conditioned medium at 1 uM by Gli-luciferase reporter gene assay relative to control. The class given is cell-based.
The species entered for series [3] is Mus musculus. Put plainly: Inhibition of hedgehog signaling pathway in mouse Ptch+/- p53-/- medulloblastoma cells assessed as reduction in ptch1 mRNA expression at 5 uM by RT-qPCR analysis. The method, boiled down:
as §1

The nature of series [4]: Inhibition of hedgehog signaling pathway in mouse C3H10T1/2 cells assessed as inhibition of hedgehog-induced cell differentiation after 48 hrs by luminescence assay. The class given is cell-based. As to conditions: C3H 10T1/2, 48 h.
Series [5] can be described thus: Inhibition of hedgehog signaling pathway in mouse Light2 cells in Shh conditioned medium by Gli-luciferase reporter gene assay. The class given is cell-based. As to conditions: Mus musculus. The essentials:
(§2)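 Light II cells (NIH-3T3 stably transfected with Gli-responsive firefly luciferase and Renilla expression vector) stimulated with ShhN conditioned medium. This medium was collected from ShhN-transfected HEK293 cells kept in 0.1% FBS. Firefly luciferase normalized to Renilla. IC50 given as mean ± SD (nM) from three separate experiments.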
(Reporter assays use an easily measured gene product as a stand-in for the process of interest.)

Series [6] in a line: Inhibition of hedgehog signaling pathway in mouse Light2 cells harboring wild type Smo after 36 hrs by Gli luciferase activity. The class given is cell-based. The essentials:
(§3)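 Light II cells (NIH-3T3 stably carrying Gli-responsive firefly luciferase and Renilla vector) transfected with wild-type, D473H or W535L Smo plasmid. Exposed to compound for 36 h, then dual luciferase assay with firefly/Renilla normalization. IC50 derived and given as mean ± SD.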

In series [7] the test system is Mus musculus. Briefly: Toxicity in athymic nude mouse implanted with mouse Ptch+/- p53-/- medulloblastoma cells assessed as body weight loss at 25 to 50 mg/kg, ip bid for 15 consecutive days. The class given is organism-based. As to conditions: in vivo. The method, boiled down: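 Body weight of nude mice (n = 5) carrying medulloblastoma allografts was followed during 15 days of twice-daily ip dosing in 0.5% methylcellulose/0.2% Tween-80 suspension. Data given as mean ± SD.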

Series [8] can be described thus: Antitumor activity against mouse Ptch+/- p53-/- medulloblastoma cells implanted in athymic nude mouse assessed as tumor growth inhibition at 25 mg/kg, ip bid for 15 consecutive days. The class given is functional. As to conditions: Medulloblastoma cell, read-out: TGI. The method, boiled down: (§4)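 Spontaneous ptch+/−;p53−/− intracranial medulloblastomas passaged subcutaneously in athymic nude mice, then 1 mm3 fragments implanted in the right flank. Dosing started at 100−150 mm3 tumor volume, n = 5. Drug given ip twice daily for 15 days as a suspension in 0.5% methylcellulose, 0.2% Tween-80. Caliper volume (length × width2/2) taken twice weekly. TGI calculated on the last day from growth versus vehicle.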

Series [9] is described as follows: Inhibition of hedgehog signaling pathway in mouse Shh Light2 cells harboring Gli2 plasmid assessed as reduction in Gli2-mediated transcriptional activity by luciferase reporter gene assay. In kind it is cell-based.
Series [10] can be described thus: Inhibition of hedgehog signaling pathway in mouse Shh Light2 cells assessed as reduction in ShhN-induced GLI-mediated transcriptional activity by luciferase reporter gene assay. The class given is cell-based. The method, boiled down: as §2
Series [11] is described as follows: Antitumor activity against mouse Ptch+/- p53-/- medulloblastoma cells implanted in athymic nude mouse assessed as tumor growth inhibition at 50 mg/kg, ip bid for 15 consecutive days. As to conditions: Medulloblastoma cell, read-out: TGI. The class given is functional. The method, boiled down: as §4
Series [12] in a line: Inhibition of hedgehog signaling pathway in mouse Light2 cells harboring Smo D473H mutant after 36 hrs by Gli luciferase activity. The class given is cell-based. The method, boiled down: as §3
Series [13] is described as follows: Inhibition of hedgehog signaling pathway in mouse Shh Light2 cells harboring Gli1 plasmid assessed as reduction in Gli1-mediated transcriptional activity by luciferase reporter gene assay. In kind it is cell-based.
Series [14] in a line: Inhibition of hedgehog signaling pathway in mouse Light2 cells harboring Smo W535L mutant after 36 hrs by Gli luciferase activity. The class given is cell-based. The essentials: as §3
Series [15] has as its system KB. Put plainly: Cytotoxicity against human KB cells. The class given is cell-based.
Series [16] is filed under the species Mus musculus. Put plainly: Inhibition of hedgehog signaling pathway in mouse NIH/3T3 cells assessed as downregulation of Shh-induced Gli1 mRNA expression levels at 100 nM after 36 hrs by RT-qPCR analysis. The class given is cell-based. The essentials:
(§5)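 NIH-3T3 or C3H10T1/2 cells treated as indicated for 36 h, then collected for RT-qPCR of Gli1 and ptch1 mRNA. Data given as mean ± SD.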

The species named for series [17] is Mus musculus. Put plainly: Inhibition of hedgehog signaling pathway in mouse Shh Light2 cells harboring Gli1 plasmid assessed as reduction in Gli1-mediated transcriptional activity at 100 nM by luciferase reporter gene assay. In kind it is cell-based.
The species entered for series [18] is Mus musculus. Put plainly: Inhibition of hedgehog signaling pathway in mouse C3H10T1/2 cells assessed as downregulation of Shh-induced Gli1 mRNA expression levels at 100 nM after 36 hrs by RT-qPCR analysis. The class given is cell-based. The essentials:
as §5

The species named for series [19] is Mus musculus. Briefly: Inhibition of hedgehog signaling pathway in mouse NIH/3T3 cells harboring sufu shRNA assessed as downregulation of Gli1 mRNA expression at 100 nM by RT-qPCR analysis. The class given is cell-based.
For series [20], the species on record is Mus musculus. Put plainly: Inhibition of hedgehog signaling pathway in mouse NIH/3T3 cells harboring sufu shRNA assessed as downregulation of ptch1 mRNA expression at 100 nM by RT-qPCR analysis. The class given is cell-based.
Series [21] is filed under the species Mus musculus. Put plainly: Inhibition of hedgehog signaling pathway in mouse Shh Light2 cells harboring Gli2 plasmid assessed as reduction in Gli2-mediated transcriptional activity at 100 nM by luciferase reporter gene assay. In kind it is cell-based.
For series [22], the species on record is Mus musculus. Briefly: Inhibition of hedgehog signaling pathway in mouse NIH/3T3 cells assessed as downregulation of Shh-induced ptch1 mRNA expression levels at 100 nM after 36 hrs by RT-qPCR analysis. The class given is cell-based. The method, boiled down: as §5
Series [23] is filed under the species Mus musculus. Put plainly: Inhibition of hedgehog signaling pathway in mouse C3H10T1/2 cells assessed as downregulation of Shh-induced ptch1 mRNA expression levels at 100 nM after 36 hrs by RT-qPCR analysis. In kind it is cell-based. The essentials: as §5
Series [24] concerns Medulloblastoma cell. Briefly: Antiproliferative activity against mouse Ptch+/- p53-/- medulloblastoma cells assessed as reduction in cell proliferation up to 30 uM after 72 hrs by MTS assay. The class given is functional, cell-based. The method, boiled down:
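Tumor cells obtained from ptch+/−;p53−/− medulloblastoma allografts by mechanical mincing and collagenase digestion. Cultured in Neurobasal A with B-27, EGF 20 ng/mL, bFGF 20 ng/mL, nonessential amino acids and N-acetylcysteine 60 μg/mL. Exposed to compounds for 72 h, then proliferation read by MTS assay. Data given as mean ± SD.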
(Tetrazolium dyes change colour on reduction, which living cells bring about.)

The term inhibition denotes how much of the control response was suppressed. As a reminder, the pEC50 is the EC50 on a negative log10 scale, so that one unit is a factor of ten. Broadly, the pIC50 is −log10 of the IC50, conventionally taken in molar units. Take `C[C@H](CO)N1C[C@H](C)[C@H](CN(C)S(=O)(=O)c2ccc(Cl)cc2Cl)Oc2c(NC(=O)C3CC3)cccc2C1=O`: the inhibition entry in [1] and in [3] was “inactive” in each case. Moreover, in series [2], the inhibition was 67%. Besides, the pEC50 in [4] is 7.22. The compound further gave a pIC50 in [5] of 6.42.

Take `COc1ccc(CN2C[C@@H]3CN(S(=O)(=O)c4ccc(Cl)cc4)CC[C@@H]3Oc3c(NC(=O)C4CC4)cccc3C2=O)cc1` (racemic): the pIC50 in series [6] was 7.45; in series [9], 7.60; in [10], 7.64; in series [12] it was 7.43; in series [13], 7.52; in series [5] it was 7.64. Further, the pIC50 is 7.40 in series [14] and under 4.70 in [15]. For the same compound, the Activity result in series [7] is listed as “Non-Toxic”. The inhibition in vivo at 25 mg/kg in series [8] was determined as 57.5%. Further, the inhibition in vivo at 50 mg/kg in [11] was 73.4%.

Take `CS(=O)(=O)c1ccc(C(=O)Nc2ccc(Cl)c(-c3ccccn3)c2)c(Cl)c1` [VISMODEGIB]: the inhibition result in series [16], in series [18], in [22], in series [23] and in [24] was “Active” in each case. The inhibition entry in [17], in series [19], in series [20] and in series [21] was “inactive” each time. For the same compound, the inhibition in series [2] was 93%. The pIC50 in [5] is 7.41.
